We go through 37 variants from the RNAGym collection of RNA variant scans (doi:10.1038/s41586-018-0170-7).

To fix the notation:
B1: tRNA (parent)
chain: GUUCCGUUGGCGUAAUGGUAACGCGUCUCCCUCCUAAGGAGAAGACUGCGGGUUCGAGUCCCGUACGGAACG

The data set covers variants of B1. Description: yeast fitness, log relative to wild type (ln ratio); higher = fitter; tRNA-Arg(CCU), competitive growth, 37 C, 1 M NaCl. The method, boiled down: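 For each genotype, fitness is defined as the natural log of its generation number over the wild type's. The tRNA-Arg(CCU) variant library was on a HIS3 centromeric plasmid in BY4742 with the chromosomal gene removed, and pools were first grown 4 generations in SC-HIS at 30 °C and then ~6.5 generations (~26.5 h) in SC-HIS 1M NaCl at 37 °C. Generations were calculated from OD-scaled log2 output/input frequency, weighted by inverse variance across replicates, using counts from 125 bp paired-end Illumina sequencing.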
Turning to GUUCCUUUGGCGUAAUGGUAACGCGUUUCCCUCCUAAGGAGAAGAUUGCGGGUUCGAGUCCCGUAUGGAGCG, the “yeast fitness (ln)” value was -0.207.

In the case of AUUCCUUUGGCGUAAUGGUAACGCGUUUCCCUCCUAAGGAGAAGACUGCGGGUUCGAGUCCCGUAUGGGAUG, the “yeast fitness (ln)” value is -0.295.

As for AGUCCAUUGGCGUAAUGGUAACGCGUCUCCCUCCUAAGGAGAAGAUUGCGGGUUCGAGUCCCGUAUGGAUCG, the “yeast fitness (ln)” value is -0.251.

Turning to GUUCCGUUGGCGUAAUGGUAACGCGUCUCCCUCCUAAGGAGACGACUGCGGGUUCGAGUCCCGUACGGGGCG, the “yeast fitness (ln)” value was -0.0594.

With AGUCCGUUGGCGUAAUGGUAACGCGUUUCCCUCCUAAGGAGAAGACUGCGGGUUCGAGUCCCGUAAGGGGUG, the “yeast fitness (ln)” value was -0.265.

On to GCUCCGUUGGCGUAAUGGUAACGCGUCUCCCUCCUAAGGAGAAGACUGCGGGUUCGAGUCCCGUACGGAAUG, for which the “yeast fitness (ln)” value is -0.101.

Take GGUCCGUUGGCGUAAUGGUAACGCGUCUCCCUCCUAAGGAGAAGACUGCGGGUUCGAGUCCCGUAUGGAGCG: the “yeast fitness (ln)” value is -0.0789.

For GCUCCAUUGGCGUAAUGGUAACGCGUCUCCCUCCUAAGGAGAAGACUGCGGGUUCGAGUCCCGUAAGGAGCG, the “yeast fitness (ln)” value was -0.0699.

GUUCCGUUGGCGUAAUGGUAACGCGUUUCCCUCCUAAGGAGACGAUUGCGGGUUCGAGUCCCGUAAGGGUUG: the “yeast fitness (ln)” value was -0.366.

Turning to GUUCCGUUGGCGUAAUGGUAACGCGUCUCCCUCCUAAGGAGACGACUGCGGGUUCGAGUCCCGUACGGGACG, the “yeast fitness (ln)” value was -0.0224.

Take GGUCCAUUGGCGUAAUGGUAACGCGUUUCCCUCCUAAGGAGACGACUGCGGGUUCGAGUCCCGUAUGGAGCG: the “yeast fitness (ln)” value is -0.223.

On to GGUCCAUUGGCGUAAUGGUAACGCGUCUCCCUCCUAAGGAGAAGACUGCGGGUUCGAGUCCCGUAUGGAGCG, for which the “yeast fitness (ln)” value is -0.0683.

GUUCCUUUGGCGUAAUGGUAACGCGUCUCCCUCCUAAGGAGAAGAUUGCGGGUUCGAGUCCCGUACGGAUCG: the “yeast fitness (ln)” value is -0.161.

As to ACUCCGUUGGCGUAAUGGUAACGCGUCUCCCUCCUAAGGAGAAGACUGCGGGUUCGAGUCCCGUAUGGAUUG, the “yeast fitness (ln)” value is -0.106.

As for GGUCCUUUGGCGUAAUGGUAACGCGUUUCCCUCCUAAGGAGACGACUGCGGGUUCGAGUCCCGUAUGGGAUG, the “yeast fitness (ln)” value is -0.645.

Take GCUCCGUUGGCGUAAUGGUAACGCGUUUCCCUCCUAAGGAGAAGAUUGCGGGUUCGAGUCCCGUACGGAACG: the “yeast fitness (ln)” value was -0.0168.

As for AGUCCUUUGGCGUAAUGGUAACGCGUUUCCCUCCUAAGGAGAAGAUUGCGGGUUCGAGUCCCGUAUGGAUCG, the “yeast fitness (ln)” value was -0.236.

Consider GUUCCUUUGGCGUAAUGGUAACGCGUUUCCCUCCUAAGGAGAAGAUUGCGGGUUCGAGUCCCGUAUGGGGUG, for which the “yeast fitness (ln)” value was -0.321.

On to ACUCCGUUGGCGUAAUGGUAACGCGUCUCCCUCCUAAGGAGACGAUUGCGGGUUCGAGUCCCGUAAGGAGUG, for which the “yeast fitness (ln)” value was -0.0667.

With GGUCCUUUGGCGUAAUGGUAACGCGUUUCCCUCCUAAGGAGACGAUUGCGGGUUCGAGUCCCGUAAGGAGCG, the “yeast fitness (ln)” value is -0.21.

As for AUUCCGUUGGCGUAAUGGUAACGCGUCUCCCUCCUAAGGAGACGACUGCGGGUUCGAGUCCCGUACGGAUCG, the “yeast fitness (ln)” value was -0.13.

As for AUUCCUUUGGCGUAAUGGUAACGCGUUUCCCUCCUAAGGAGAAGACUGCGGGUUCGAGUCCCGUAAGGAUUG, the “yeast fitness (ln)” value is -0.369.

As for GUUCCUUUGGCGUAAUGGUAACGCGUUUCCCUCCUAAGGAGACGAUUGCGGGUUCGAGUCCCGUAAGGAACG, the “yeast fitness (ln)” value was -0.0176.

With AUUCCAUUGGCGUAAUGGUAACGCGUUUCCCUCCUAAGGAGAAGACUGCGGGUUCGAGUCCCGUAAGGAAUG, the “yeast fitness (ln)” value is -0.224.

For GUUCCUUUGGCGUAAUGGUAACGCGUUUCCCUCCUAAGGAGACGAUUGCGGGUUCGAGUCCCGUAUGGAGUG, the “yeast fitness (ln)” value is -0.378.

Consider AGUCCGUUGGCGUAAUGGUAACGCGUUUCCCUCCUAAGGAGAAGAUUGCGGGUUCGAGUCCCGUACGGAUCG, for which the “yeast fitness (ln)” value is -0.293.

Regarding GUUCCGUUGGCGUAAUGGUAACGCGUCUCCCUCCUAAGGAGAAGAUUGCGGGUUCGAGUCCCGUAAGGAUCG, the “yeast fitness (ln)” value was found to be 0.00705.

On to AUUCCUUUGGCGUAAUGGUAACGCGUCUCCCUCCUAAGGAGACGAUUGCGGGUUCGAGUCCCGUAUGGAGCG, for which the “yeast fitness (ln)” value was -0.261.

With GGUCCGUUGGCGUAAUGGUAACGCGUCUCCCUCCUAAGGAGACGACUGCGGGUUCGAGUCCCGUACGGGUCG, the “yeast fitness (ln)” value was -0.023.

On to GGUCCAUUGGCGUAAUGGUAACGCGUUUCCCUCCUAAGGAGAAGACUGCGGGUUCGAGUCCCGUAAGGAAUG, for which the “yeast fitness (ln)” value was -0.216.

On to AUUCCUUUGGCGUAAUGGUAACGCGUUUCCCUCCUAAGGAGACGACUGCGGGUUCGAGUCCCGUAAGGAUUG, for which the “yeast fitness (ln)” value is -0.608.

AUUCCAUUGGCGUAAUGGUAACGCGUCUCCCUCCUAAGGAGACGAUUGCGGGUUCGAGUCCCGUACGGAAUG: the “yeast fitness (ln)” value is -0.145.

With GUUCCUUUGGCGUAAUGGUAACGCGUCUCCCUCCUAAGGAGACGACUGCGGGUUCGAGUCCCGUAUGGAGCG, the “yeast fitness (ln)” value is -0.273.

As for AGUCCGUUGGCGUAAUGGUAACGCGUUUCCCUCCUAAGGAGACGACUGCGGGUUCGAGUCCCGUACGGGGCG, the “yeast fitness (ln)” value is -0.263.

Consider ACUCCGUUGGCGUAAUGGUAACGCGUCUCCCUCCUAAGGAGAAGACUGCGGGUUCGAGUCCCGUAUGGGGUG, for which the “yeast fitness (ln)” value was -0.055.

With GGUCCUUUGGCGUAAUGGUAACGCGUCUCCCUCCUAAGGAGACGAUUGCGGGUUCGAGUCCCGUAAGGAAUG, the “yeast fitness (ln)” value was -0.154.

For AGUCCUUUGGCGUAAUGGUAACGCGUCUCCCUCCUAAGGAGAAGACUGCGGGUUCGAGUCCCGUAUGGAAUG, the “yeast fitness (ln)” value was -0.249.
